MrgX1 antag – blocks BAM8-22 activation of human MrgX1 receptor. MRGX1-HEK293 calcium flux, Fluo-4, BAM8-22 antagonism; stronger effect = lower value. B-score at 10 µM. hit rate 1.3% among 310,000;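 active = calcium-response B-score plate-corrected more than 3 library SD below zero, starting fluorescence within 5 deviations, no agonist response on first addition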;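 also: peak minus trough fluorescence over baseline after final BAM8-22 challenge near maximal dose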
Target sequence (Q96LB2 whole entry, looked up): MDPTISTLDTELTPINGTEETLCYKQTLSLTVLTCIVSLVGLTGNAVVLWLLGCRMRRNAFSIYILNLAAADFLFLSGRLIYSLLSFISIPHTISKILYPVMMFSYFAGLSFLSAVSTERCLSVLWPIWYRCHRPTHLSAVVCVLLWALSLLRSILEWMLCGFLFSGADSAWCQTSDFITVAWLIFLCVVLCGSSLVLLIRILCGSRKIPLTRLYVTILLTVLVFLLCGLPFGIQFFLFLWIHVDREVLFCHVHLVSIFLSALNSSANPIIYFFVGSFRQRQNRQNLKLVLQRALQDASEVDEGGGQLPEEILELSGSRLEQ
MrgX1 agonist – activates human MrgX1 receptor signaling; Q96LB2; MrgX1-HEK293 cells, Fluo-4 calcium fluorescence, agonist mode; stronger effect = higher value; B-score at 10 µM; hit rate 0.44% among 310,000;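 active = calcium response B-score plate-corrected fluorescence ratio at least 3 library SD, with starting fluorescence B-score inside 5 SD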
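Material: MrgX1-expressing HEK293 cells / Dosing: compound as first of three additions / Incubation: overnight seeding, then 1 h dark dye loading / Signal: Fluo-4 NW calcium fluorescence / Evaluation: B-scored fluorescence response ratio / Benchmarks: positive and negative control wells on each plate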
MrgX1 PAM – human MrgX1 positive allosteric modulation, primary screen | MrgX1-HEK293, Fluo-4 calcium flux, FDSS; stronger effect = higher value | B-score at 10 µM | hit rate 0.63% among 310,000;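 active = plate-corrected calcium response at least 3 library SD above typical, normal starting fluorescence, not activating the receptor alone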;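 also: compound read alongside a low EC10 to EC30 dose of BAM8-22 agonist; peak minus trough fluorescence over baseline measured at the second addition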
RGS4 pot – RGS4 potentiation or activation; HEK293 M3R/inducible RGS4, carbachol calcium flux Fluo4; stronger effect = lower value; B-score at 10 µM; hit rate 0.92% among 310,000;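 active = B-score of the integrated calcium signal more than 4 SD below the library mean, with starting fluorescence not abnormally high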;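 also: negative B-score means reduced calcium response which marks RGS4 activation or potentiation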
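Material: Inducible-RGS4 HEK293 cells carrying M3 receptor; also added: carbachol at ECmax as muscarinic agonist stimulus; incubation: compound preincubation 20 min at room temperature before agonist; signal: Fluo4-AM (2 µM) calcium-flux fluorescence, kinetic read; measure: integrated calcium ratio converted to B score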
RGS4 inh – human RGS4 inhibition. HEK293 M3R/RGS4 inducible, Fluo-4 calcium flux; stronger effect = higher value; triggered by carbachol at its EC20. hit rate 0.45% among 310,000. B-score at 10 µM. AID 463165;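 active = B-score, a plate-corrected calcium signal, over three deviations above library mean, with baseline fluorescence within five deviations of library mean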;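 also: RGS4 expression induced by doxycycline in cells with stable M3 receptor; B-score is computed from the integrated fluorescence ratio over baseline after carbachol; higher B-score means a larger calcium signal and so more RGS4 inhibition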
Target sequence (P49798 whole entry, looked up): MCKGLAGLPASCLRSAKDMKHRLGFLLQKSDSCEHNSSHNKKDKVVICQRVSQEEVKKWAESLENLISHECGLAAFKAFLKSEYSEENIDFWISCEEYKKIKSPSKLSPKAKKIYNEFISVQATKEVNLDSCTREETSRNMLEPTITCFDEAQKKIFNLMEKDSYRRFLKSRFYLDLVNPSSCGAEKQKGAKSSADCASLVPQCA
RGS4 activ val – RGS4 activation, validation assay; inhibition, % at 10 µM; HEK293 M3R/RGS4 inducible, carbachol calcium flux Fluo4; hit rate 89% among 1,100; shares compounds with RGS4 pot; AID 602282;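 active = inhibition above 3 SD of the buffer control wells, cut at about 41% in these data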;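 also: signal is the integrated peak-minus-minimum Fluo4 fluorescence over baseline ratio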
RGS4 act ctr – counter-screen for RGS4 activators: effect in non-induced cells | shares compounds with RGS4 pot | HEK293 M3R non-induced RGS4, Fluo4 calcium flux; after carbachol challenge at its EC90 | inhibition, % at 10 µM | hit rate 82% among 1,100 | AID 602283;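 active = inhibition exceeding 3 SD of buffer-only control wells, cut at about 26% in these data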;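 also: percent drop in integrated peak-minus-baseline over baseline Fluo4 ratio after carbachol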
Active calls of the source: *; i = inactive; . = no result shown. Rows were chosen to be rich in hits. Some 3.5% of all compounds tested hit in one or more screens of this group.

SMILES | MrgX1 antag | MrgX1 agonist | MrgX1 PAM | RGS4 pot | RGS4 inh | RGS4 activ val | RGS4 act ctr
Oc1ccccc1-c1nc(NC2CCCC2)c2ccccc2n1 | i | i | i | -7.8* | i | 74* | 59*
O=C(O)c1c(C(=O)O)c(-c2ccc(Br)cc2)n2c1CSC2 | i | i | i | i | i | . | .
COc1ccc(NC(=O)c2ccc(COc3ccccc3Br)o2)c(OC)c1 | i | i | i | i | i | . | .
Cc1ccccc1CN1CCN(S(=O)(=O)c2ccc(F)cc2)CC1 | i | i | i | i | i | . | .
Cc1ccc(C(=O)NC2CCCN(c3ccc(C(F)(F)F)cn3)C2)cn1 (stereo not given) | i | i | i | i | i | . | .
CCOC(=O)c1sc(Nc2nc3c(OC)cccc3s2)nc1C | i | i | i | -7.8* | i | 93* | 79*
Cc1ccccc1C1c2[nH]c3ccccc3c2CCN1CCCn1cccn1 (stereo not given) | i | i | i | -7.7* | i | 93* | 91*
COc1ccc(CN2CCc3ccc(NC(=O)CCc4ccccc4OC)cc3C2)c(O)c1 | i | i | i | -9.3* | i | 90* | 71*
CCOC(=O)c1c(-c2ccccc2)oc2ccc(O)c(CN3CCN(C)CC3)c12 | i | i | i | -8.1* | i | 69* | 49*
CN1CCN(C2=Cc3ccccc3Sc3cc(F)ccc32)CC1 | i | i | 8.2* | -12* | i | 92* | 94*
CCOC(=O)C1(CCCc2ccccc2)CCN(Cc2nccn2CC)CC1 | i | i | i | -11* | i | 92* | 84*
CN(C)CCNC(=O)c1cc2c(s1)-c1ccc(Cl)cc1SC2 | i | i | i | -13* | i | 94* | 93*
CN(Cc1ccccc1)C(=O)C1CCN(S(=O)(=O)c2ccc3nc4c(c(C(=O)O)c3c2)CCCC4)CC1 | i | i | i | i | i | . | .
O=C(Nc1sc2c(c1C(=O)O)CCC2)c1cccs1 | i | i | i | i | i | . | .
CCN(CC)CC#CCOC(c1ccccc1)c1ccccc1 | i | i | i | -9.2* | i | 88* | 57*
N#Cc1nc(-c2cccc(Cl)c2)oc1N1CCC(C(N)=O)CC1 | i | i | i | i | i | . | .
CC1CC(C)CN(C(=O)CCNC(=O)c2ccccc2Cl)C1 (stereo not given) | i | i | i | i | i | . | .
O=C(COC(=O)c1cc(Br)ccc1O)NC1CCCCCC1 | i | i | i | i | i | . | .
CCOC(=O)c1ccc(NC(=S)N2CCCC(C)C2)cc1 (stereo not given) | i | i | i | -8.9* | i | 79* | 26*
COc1cccc(C(C(=O)NC(C)(C)C)N(Cc2ccc(F)cc2)C(=O)CCC(=O)Nc2cc(C)on2)c1OC (stereo not given) | i | i | i | i | i | . | .
Cc1cccnc1CN1CCN(Cc2nc(C(c3ccccc3)c3ccccc3)no2)CC1 | i | i | i | -8.7* | i | 93* | 82*
COc1ccc(NC(=S)N2CCCC(c3nc4ccc(C)cc4[nH]3)C2)c(OC)c1 (stereo not given) | i | i | i | i | i | . | .
CC(Sc1nncs1)C(=O)Nc1ccc2c(c1)OCO2 (stereo not given) | i | i | i | i | i | . | .
CCCC(C(=O)NC1CCCC1)N(Cc1ccc(OC)cc1)C(=O)c1snc(C(N)=O)c1N (stereo not given) | i | i | i | i | i | . | .
Cc1ccccc1Cn1ccc(NC(=O)CCSc2nc(-c3ccco3)cc(C(F)(F)F)n2)n1 | i | i | i | i | i | . | .
SMILES | MrgX1 antag | MrgX1 agonist | MrgX1 PAM | RGS4 pot | RGS4 inh | RGS4 activ val | RGS4 act ctr
O=C1CC(c2ccccc2)Sc2nc3ccccc3n21 (stereo not given) | i | i | i | i | i | . | .
Cc1ccccc1CC1(CO)CCCN(C(=O)c2ccc3ncccc3c2)C1 (stereo not given) | i | i | i | -10* | i | 62* | 84*
COc1ccc(C2C(C#N)=C(N)OC(C(C)(C)C)=C2C#N)cc1OC (stereo not given) | i | i | i | i | i | . | .
O=C(c1ccc2c(c1)OCO2)C1CCCN(C2CCN(CCc3ccccc3)CC2)C1 (stereo not given) | i | i | i | -13* | i | 87* | 55*
CN1CCN(CC(=O)Nc2c(C(=O)c3ccccc3)oc3ccccc23)CC1 | i | i | i | -10* | i | 70* | 27*
Cc1nc2sc(C)c(C)c2c(=O)o1 | i | i | i | -8.5* | i | 0 | 0
O=C(CNS(=O)(=O)c1c(Cl)cccc1Cl)OCc1csc(-c2ccccc2)n1 | i | i | i | i | i | . | .
N#Cc1cc2c(nc1SCc1ccccc1)CCCCC2 | i | i | i | -9.8* | i | 82* | 84*
CN(C)CC/C=C1/c2ccccc2Sc2ccc(Cl)cc21 | i | i | i | -9.5* | i | 94* | 96*
O=[N+]([O-])c1cc([N+](=O)[O-])c(Oc2ccc(Cl)c3cccnc23)cc1NN1CCCCC1 | i | i | i | i | i | . | .
Cc1ccc(N(Cc2cc3ccccc3[nH]c2=O)C(=O)c2ccco2)c(C)c1 | i | i | i | i | i | . | .
Cc1ccccc1OCc1n(CC(=O)OC2CC(C)CCC2C(C)C)c2ccccc2[n+]1C (stereo not given) | -7.2* | i | i | -13* | i | 92* | 91*
COc1ccc(S(=O)(=O)N2CCCCCC2)cc1C(=O)N(C)CC(=O)Nc1cc(C)ccc1C | i | i | i | i | i | . | .
CC1CCN(CC(=O)Nc2ccccc2-c2ccccc2)CC1 | i | i | i | -9.1* | i | 92* | 61*
Oc1ccc(Nc2nc(N3CCCC3)c3ccccc3n2)cc1 | i | i | i | -8.2* | i | 91* | 65*
CC(C)=CCN1CCN(Cc2cccn2-c2ccccn2)CC1CCO (stereo not given) | i | i | i | i | i | . | .
O=C1CCc2ccc(OCCCCN3CCN(c4cccc(Cl)c4Cl)CC3)cc2N1 | i | i | i | -9.2* | i | 79* | 65*
